Screening data from PubChem.
Most compounds without a hit are left out; they make up all but 2.5% or so of the library.
Bfl-1 A1 inh – caspase 3/7 activation in MEF A1-2A-BIM cells, primary screen, A1 inhibitor project, cell-based, luminescence, HTS; 330,000 tested, 0.066% active; AID 2462, 2010; caspase activation, % (test concentration not listed); Caspase-Glo 3/7 luminescence, 3 h; percent of clofoctol response, vehicle zero;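 active means over half of replicate activation scores above 10%, or exactly half above 10 with the replicate mean above 10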
NALP3 yeast inh – NALP3 inflammasome inhibitors in reconstituted yeast, primary screen, luminescence, uHTS. 330,000 tested, 0.39% active. Yeast reconstituted NLRP3/ASC/caspase-1, beta-gal luminescence, 24 h. inhibition, % at 10 µM;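 active means inhibition of 50% or more; inactive means inhibition below 50%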;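 further: plate controls were induced DMSO wells for no effect and uninduced yeast grown without galactose for full effect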
TbMetRS inhib – T. brucei MetRS inhibitors, primary screen, biochemical, luminescence | methionyl-tRNA synthetase (Trypanosoma brucei brucei) | purified T. brucei MetRS, ATP depletion, Kinase-Glo luminescence | inhibition, % at 11.9 µM | 360,000 tested, 0.4% active;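 active means inhibition above a per-plate cutoff of the control wells' mean inhibition plus 3 SD, cut at about 5.5% in these data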;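 further: 0% = DMSO wells median and 100% = median of wells with control inhibitor compound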
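Dosing: 11.9 µM single point; system: parasite MetRS enzyme; technique: luminescence of leftover ATP; times: 15 min enzyme-compound preincubation, 2 h reaction, 10 min detection, 25 °C; replicates: each compound tested once; read-out basis: percent inhibition relative to median high and low control wells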
NALP1 yeast inh – NALP1 inflammasome inhibitors in reconstituted yeast, colorimetric, S. cerevisiae, triplicate retest | S. cerevisiae NALP1/ASC/caspase-1 growth, X-gal OD620, 72 h | inhibition, % at 10 µM | 280,000 tested, 0.61% active | AID 2071, 2009; in the data active means inhibition mostly above about 24%, no sharp cut-off; inactive means mostly below about 32%
MC4R barr agon – MC4R agonists recruiting beta-arrestin, primary screen, cell-based, luminescence, agonist arm of biased-ligand search; Melanocortin receptor 4 (Homo sapiens), P32245; U2OS MC4R beta-arrestin complementation; percent of melanotan II response, DMSO zero; activation, % at 8.9 µM; 360,000 tested, 0.98% active;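 active means activation above a per-plate cutoff, the mean activation of sample wells on that plate plus 3 SD, cut at about 8% in these data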
Target sequence (P32245 whole entry, looked up): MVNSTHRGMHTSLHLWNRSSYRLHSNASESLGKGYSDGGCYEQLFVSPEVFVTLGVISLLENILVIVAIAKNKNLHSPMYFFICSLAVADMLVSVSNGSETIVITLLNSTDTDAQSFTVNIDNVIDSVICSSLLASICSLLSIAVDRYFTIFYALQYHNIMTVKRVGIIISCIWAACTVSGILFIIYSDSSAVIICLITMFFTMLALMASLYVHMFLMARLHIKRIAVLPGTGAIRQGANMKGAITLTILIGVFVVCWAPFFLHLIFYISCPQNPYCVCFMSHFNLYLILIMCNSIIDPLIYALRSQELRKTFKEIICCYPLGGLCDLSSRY
MC4R antag cAMP – MC4R antagonists of cAMP signaling, primary screen, cell-based, TR-FRET, antagonist arm of biased-ligand search | 360,000 tested, 0.48% active | inhibition, % at 6.5 µM | MC4R-expressing cells, MTII-stimulated cAMP, LANCE TR-FRET | Melanocortin receptor 4 (Homo sapiens), P32245 | AID 540295, 2011;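 active means inhibition above its plate's cutoff, the mean of tested wells on that plate plus 3 SD, cut at about 29% in these data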;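 further: 0% = Melanotan II alone and 100% = Melanotan II plus saturating MCL0020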
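System – human MC4R-expressing U2OS cells · Also added – Melanotan II · Dosing – one concentration, 6.5 µM nominal · Timing – 30-min compound, 1-h challenge, 1-h detection, room temperature · Measured by – Eu-cAMP/anti-cAMP TR-FRET, emission 671 nm · Replicates – singlicate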
Tb MetRS conf – T. brucei MetRS inhibitors, confirmation, biochemical, luminescence. 1,400 tested, 93% active. T. brucei MetRS enzyme, luminescence (ATP depletion). AID 624412, 2012. shares compounds with TbMetRS inhib. inhibition, % at 11.9 µM; in the data active means inhibition above about 7%
Jurkat cytotox – Jurkat T cell cytotoxicity, cytotoxicity control for T. brucei MetRS inhibitor project, luminescence, high throughput. AID 624413, 2012. Jurkat cells viability, ATP luminescence. shares compounds with TbMetRS inhib. 1,400 tested, 12% active. inhibition, % at 8.3 µM; in the data active means inhibition above about 15%;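 further: 0% = vehicle and 100% = reference inhibitor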
TbMetRS FP orth – T. brucei MetRS inhibitors, orthogonal assay for T. brucei MetRS inhibitor project, biochemical, fluorescence polarization. inhibition, % at 11.9 µM. AID 651607, 2012. purified T. brucei MetRS. 1,400 tested, 44% active. shares compounds with TbMetRS inhib; in the data active means inhibition above about 17%;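 further: 0% = vehicle wells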
* = called active by the depositor; . = not tested or not shown.

SMILES | Bfl-1 A1 inh | NALP3 yeast inh | TbMetRS inhib | NALP1 yeast inh | MC4R barr agon | MC4R antag cAMP | Tb MetRS conf | Jurkat cytotox | TbMetRS FP orth
O=C(NC1CCc2ccccc21)c1cc(COc2cncc(Cl)c2)on1 (stereo not drawn) | 0 | 15 | 0 | -7 | -3 | 1 | . | . | .
Cc1cc(C(=O)Nc2nc(-c3ccccn3)cs2)ccc1[N+](=O)[O-] | 0 | 13 | 0 | -21 | -2 | 18 | . | . | .
CCN(CC)CCNC(=O)c1cc2c(-c3ccc(Cl)cc3)nn(C)c2s1 | . | 10 | 0 | 16 | 0 | 7 | . | . | .
Cc1ccc(-c2nn(-c3ccccc3)cc2C=C2SC(=S)N(CCS(=O)(=O)O)C2=O)cc1 | . | . | 1 | . | 1 | -7 | . | . | .
O=C(CSc1nc2ccc(Cl)cc2[nH]1)N1CCN(C(=O)c2ccco2)CC1 | 0 | -8 | 12* | 32 | -1 | 2 | 14* | 17* | 12
COc1ccc(NC(=O)c2ccc(-n3cncn3)c([N+](=O)[O-])c2)cc1OC | 0 | 14 | 15* | . | -4 | 2 | 59* | 3 | 33*
CCCCOc1ncnc2c1[nH]c1ccccc12 | 0 | 48 | 0 | 7 | 0 | -1 | . | . | .
O=C(NCC(=O)N1CCN(c2ccccn2)CC1)c1ccc(Br)o1 | -2 | 13 | 0 | 0 | -1 | 11 | . | . | .
O=C(COC(=O)Cn1cnc2ccccc21)Nc1cccc(S(=O)(=O)N2CCOCC2)c1 | 0 | -5 | 35* | -3 | -2 | 12 | 57* | 2 | 31*
O=C(CN1CCN(S(=O)(=O)c2ccccc2)CC1)N1CCc2ccccc21 | 1 | 10 | 0 | . | -5 | 0 | . | . | .
COc1ccc(/C=C/C(=O)c2ccccn2)cc1 | -7 | 14 | -1 | -38 | -3 | 6 | . | . | .
Cc1cc(Br)ccc1OCCCCNCCO | 0 | 9 | 6.1* | 6 | -2 | -2 | 11* | 5 | 5
Cc1cccc(NC(=O)c2nc[nH]c2C(=O)NCCCNC(=O)c2[nH]cnc2C(=O)Nc2cccc(C)c2)c1 | -1 | 17 | 0 | . | -1 | 3 | . | . | .
CN(CCc1nc2ccc(Cl)cc2[nH]1)Cc1nc(CC2CC2)no1 | 0 | 9 | 42* | -6 | 0 | 7 | 62* | -1 | 28*
C=CCNc1ncnc2c1[nH]c1ccc(Cl)cc12 | 0 | 3 | 51* | 10 | 0 | 6 | 64* | 18* | 38*
CCCCn1c(N)c(N(CCOC)C(=O)COC(=O)CNC(=O)c2ccc(Cl)c(Cl)c2)c(=O)[nH]c1=O | . | . | 0 | . | -1 | 5 | . | . | .
Cc1ccc(C(=O)NCC(=O)NCc2ccc(Cl)cc2)s1 | -1 | 5 | 1 | . | -2 | 3 | . | . | .
